This is an account of results in ChEMBL document CHEMBL3769393, “Chiral pool synthesis and biological evaluation of C-furanosidic and acyclic LpxC inhibitors” (Eur J Med Chem, 2016).

Assay [1] can be described thus: Inhibition of Escherichia coli BL21(DE3) LpxC C63A mutant using UDP-3-O-(R-3-hydroxymyristoyl)-N-acetylglucosamine as substrate incubated for 30 mins by Cheng-Prusoff equation analysis.
The test system of assay [2] is Escherichia coli. The assay can be described thus: Antibacterial activity against envA mutant Escherichia coli D22 cells assessed as diameter of zone of growth inhibition after overnight incubation at 37 degC by agar disc diffusion clearance assay. Type of assay: functional. In outline:
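E. coli D22 (defective strain) grown overnight in LB broth at 37 °C, 200 rpm; 150 µL of overnight suspension spread on LB agar. 6 mm filter paper discs loaded with 15 µL compound (10 mM in DMSO); DMSO disc as negative control, CHIR-090 as positive control. Plates incubated overnight at 37 °C; growth-inhibition zone diameter measured.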
(Agar diffusion results depend on both activity and mobility in agar.)

Assay [3] in a line: Inhibition of Escherichia coli BL21(DE3) LpxC C63A mutant using UDP-3-O-(R-3-hydroxymyristoyl)-N-acetylglucosamine as substrate incubated for 30 mins by o-phthaldialdehyde-2-mercaptoethanol based fluorescence assay.
The subject of assay [4] is Escherichia coli. The experiment in a line: Antibacterial activity against Escherichia coli BL21(DE3) cells assessed as diameter of zone of growth inhibition after overnight incubation at 37 degC by agar disc diffusion clearance assay. It is filed as functional. In a few lines:
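Overnight LB broth cultures (37 °C, 200 rpm); 150 µL spread on LB agar. 6 mm filter discs loaded with 15 µL of 10 mM compound in DMSO. DMSO disc as negative control, CHIR-090 as positive control. Plates kept overnight at 37 °C, then diameter of the growth-inhibition zone measured.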

Structures are written as SMILES.

In general, Ki refers to the equilibrium dissociation constant of an inhibitor or competing ligand from its target. By IC50 is commonly meant the midpoint of a concentration-inhibition curve. With `O=C(NO)[C@H]1O[C@@H](c2ccc(C#Cc3ccc(CN4CCOCC4)cc3)cc2)[C@@H](O)[C@H]1O`, the Ki in assay [1] was over 27.6 µM. The “diameter of the inhibition zone (DIZ)” value in the assay on Escherichia coli [2] was 13.2 mm; in the assay on Escherichia coli [4], under 6 mm. The 50% inhibitory concentration (IC50) in assay [3] was over 200 µM.

`O=C(NO)[C@H](CO)O[C@H](CO)c1ccc(C#Cc2ccc(CN3CCOCC3)cc2)cc1` showed a Ki in assay [1] of 0.35 µM. In addition, the “diameter of the inhibition zone (DIZ)” value worked out at 20.4 mm in the assay on Escherichia coli [2] and 9.6 mm in the assay with Escherichia coli [4]. Besides, inhibition in assay [3] was half-maximal at 2.6 µM (IC50).

`O=C(NO)[C@H](CO)O[C@@H](CO)c1ccc(C#CC#Cc2ccccc2)cc1` returned a Ki in assay [1] of 0.6 µM. Besides, the “diameter of the inhibition zone (DIZ)” value was 18 mm in the assay on Escherichia coli [2] and 9 mm in the assay with Escherichia coli [4]. This compound showed a half-maximal inhibitory concentration (IC50) in assay [3] of 4.4 µM.

`O=C(NO)[C@@H](CO)O[C@@H](CO)c1ccc(C#Cc2ccc(CN3CCOCC3)cc2)cc1` had a Ki in assay [1] of 25 µM. The “diameter of the inhibition zone (DIZ)” value is listed as 20.3 mm in the assay on Escherichia coli [2] and under 6 mm with Escherichia coli [4]. In assay [3], this compound yielded a 50% inhibitory concentration (IC50) of 180 µM.

For `O=C(NO)c1ccc(-c2ccc(C#Cc3ccccc3)cc2)o1`, the “diameter of the inhibition zone (DIZ)” value in the assay with Escherichia coli [2] is 8 mm; with Escherichia coli [4], under 6 mm.

`O=C(NO)[C@H](CO)O[C@H](CO)c1ccc(C#CC#Cc2ccccc2)cc1`: the inhibitory constant (Ki) in assay [1] amounted to 0.23 µM. Also, the “diameter of the inhibition zone (DIZ)” value in the assay on Escherichia coli [2] turned out to be 21.3 mm; in the assay with Escherichia coli [4] it was 13.7 mm. The same compound registered a 50% inhibitory concentration (IC50) in assay [3] of 1.7 µM.

Regarding `O=C(NO)[C@H]1O[C@H](c2ccc(C#Cc3ccccc3)cc2)[C@@H](O)[C@H]1O`, in assay [1], the Ki stood at 5.9 µM. Also, the entries for the “diameter of the inhibition zone (DIZ)” value in the assay with Escherichia coli [2] and with Escherichia coli [4] were 13.6 mm and 6.8 mm, respectively. The same compound showed a half-inhibitory concentration (IC50) in assay [3] of 43 µM.

For `O=C(NO)[C@@H]1O[C@@H](c2ccc(C#Cc3ccc(CN4CCOCC4)cc3)cc2)[C@@H](O)[C@H]1O`, in assay [1], affinity was put at a Ki of 1.4 µM. For the same compound, the figures for the “diameter of the inhibition zone (DIZ)” value in the assay on Escherichia coli [2] and with Escherichia coli [4] were 22.1 mm and under 6 mm, respectively. In assay [3], the IC50 was determined as 10 µM.

The compound `O=C(NO)[C@H](CO)O[C@@H](CO)c1ccc(C#Cc2ccc(CN3CCOCC3)cc2)cc1` had a Ki in assay [1] of 2.9 µM. The “diameter of the inhibition zone (DIZ)” value with Escherichia coli [2] amounted to 27.9 mm; in the assay on Escherichia coli [4], 14.3 mm. The same compound had an IC50 in assay [3] of 21 µM.

In assay [1], `O=C(NO)[C@H](CO)O[C@@H](CO)c1ccc(C#Cc2ccccc2)cc1` came in with an inhibitory constant (Ki) of 21 µM. Moreover, the “diameter of the inhibition zone (DIZ)” value in the assay on Escherichia coli [2] worked out at 21.3 mm; with Escherichia coli [4], 6.8 mm. Besides, the IC50 in assay [3] is 150 µM.

For the compound `O=C(NO)[C@@H]1C[C@H](O)[C@H](c2ccc(C#Cc3ccc(CN4CCOCC4)cc3)cc2)O1`, the affinity in assay [1] corresponds to a Ki of 12 µM. For the same compound, the “diameter of the inhibition zone (DIZ)” value with Escherichia coli [2] was 15.3 mm; in the assay on Escherichia coli [4] it was under 6 mm. The compound also had a 50% inhibitory concentration (IC50) in assay [3] of 87 µM.

`O=C(NO)[C@@H]1O[C@H](c2ccc(C#Cc3ccc(CN4CCOCC4)cc3)cc2)[C@@H](O)[C@H]1O` came in with an inhibitory constant (Ki) in assay [1] of 5.8 µM. In assay [3], this compound displayed an IC50 of 42 µM. The “diameter of the inhibition zone (DIZ)” value with Escherichia coli [4] is listed as under 6 mm.

Compound `O=C(NO)[C@@H](CO)O[C@@H](CO)c1ccc(C#CC#Cc2ccccc2)cc1` gave an inhibition constant (Ki) in assay [1] of 2.7 µM. For the same compound, the “diameter of the inhibition zone (DIZ)” value in the assay on Escherichia coli [2] came to 10.5 mm; in the assay on Escherichia coli [4], 7.1 mm. The compound further had a half-maximal inhibitory concentration (IC50) in assay [3] of 20 µM.

For `O=C(NO)[C@@H]1O[C@H](c2ccc(C#Cc3ccccc3)cc2)[C@@H](O)[C@H]1O`, in assay [1], the Ki was over 27.6 µM. Moreover, the results for the “diameter of the inhibition zone (DIZ)” value in the assay on Escherichia coli [2] and with Escherichia coli [4] were 16.3 mm and under 6 mm, respectively. The concentration for half-maximal inhibition (IC50) in assay [3] is over 200 µM.

`O=C(NO)[C@@H](CO)O[C@@H](CO)c1ccc(C#Cc2ccccc2)cc1`: the Ki in assay [1] is over 27.6 µM. The “diameter of the inhibition zone (DIZ)” value in the assay with Escherichia coli [2] was 9.3 mm; in the assay on Escherichia coli [4] it was under 6 mm. In assay [3], the IC50 is over 200 µM.

The compound `O=C(NO)[C@@H]1O[C@H](c2ccc(C#CC#Cc3ccccc3)cc2)[C@@H](O)[C@H]1O` displayed a Ki in assay [1] of 0.69 µM. The “diameter of the inhibition zone (DIZ)” value with Escherichia coli [2] was 14.5 mm; in the assay on Escherichia coli [4] it was 10.7 mm. Also, in assay [3], the IC50 stood at 5 µM.

`CO[C@H]1[C@@H](O)[C@@H](C(=O)NO)O[C@H]1c1ccc(C#Cc2ccc(CN3CCOCC3)cc2)cc1` yielded an inhibition constant (Ki) in assay [1] of over 27.6 µM. Also, the figures for the “diameter of the inhibition zone (DIZ)” value in the assay on Escherichia coli [2] and in the assay on Escherichia coli [4] were 20.5 mm and under 6 mm, respectively. In assay [3], this compound registered an IC50 of over 200 µM.

As to `CO[C@@H]1[C@H](O)[C@H](c2ccc(C#Cc3ccc(CN4CCOCC4)cc3)cc2)O[C@@H]1C(=O)NO`, the Ki in assay [1] was over 27.6 µM. Further, the “diameter of the inhibition zone (DIZ)” value in the assay on Escherichia coli [2] was 11.7 mm; with Escherichia coli [4], under 6 mm. Also, in assay [3], the IC50 was over 200 µM.

As to `O=C(NO)[C@@H]1O[C@@H](c2ccc(C#CC#Cc3ccccc3)cc2)[C@@H](O)[C@H]1O`, the Ki in assay [1] turned out to be 2.1 µM. Further, the “diameter of the inhibition zone (DIZ)” value in the assay on Escherichia coli [2] is reported as 15.7 mm; in the assay on Escherichia coli [4], under 6 mm. The half-maximal inhibitory concentration (IC50) in assay [3] came to 15 µM.

Turning to `O=C(NO)[C@H](CO)O[C@H](CO)c1ccc(C#Cc2ccccc2)cc1`, the Ki in assay [1] is over 27.6 µM. Besides, the “diameter of the inhibition zone (DIZ)” value is listed as 16.2 mm in the assay with Escherichia coli [2] and under 6 mm with Escherichia coli [4]. In assay [3], this compound showed an IC50 of over 200 µM.

Regarding `O=C(NO)[C@@H]1O[C@@H](c2ccc(C#Cc3ccccc3)cc2)[C@@H](O)[C@H]1O`, the Ki in assay [1] was 3.3 µM. Moreover, the entries for the “diameter of the inhibition zone (DIZ)” value in the assay with Escherichia coli [2] and in the assay with Escherichia coli [4] were 18 mm and under 6 mm, respectively. 24 µM corresponded to half-maximal inhibition in assay [3] (IC50).

In assay [1], `O=C(NO)[C@@H](CO)O[C@H](CO)c1ccc(C#Cc2ccc(CN3CCOCC3)cc2)cc1` yielded a Ki of 1.1 µM. For the same compound, the results for the “diameter of the inhibition zone (DIZ)” value in the assay with Escherichia coli [2] and with Escherichia coli [4] were 26.1 mm and 16 mm, respectively. Also, in assay [3], 8 µM corresponded to half-maximal inhibition (IC50).

`O=C(NO)[C@H]1O[C@@H](c2ccc(C#Cc3ccccc3)cc2)[C@@H](O)[C@H]1O` came in with a Ki in assay [1] of over 27.6 µM. The “diameter of the inhibition zone (DIZ)” value with Escherichia coli [2] was 6.5 mm; in the assay on Escherichia coli [4], under 6 mm. The same compound returned a half-maximal inhibitory concentration (IC50) in assay [3] of over 200 µM.

In turn, `CC1(C)O[C@@H]2[C@H](O1)[C@H](c1ccc(C#Cc3ccc(CN4CCOCC4)cc3)cc1)O[C@@H]2C(=O)NO` had an inhibitory constant (Ki) in assay [1] of over 27.6 µM. Moreover, the figures for the “diameter of the inhibition zone (DIZ)” value in the assay on Escherichia coli [2] and in the assay with Escherichia coli [4] were 14.7 mm and under 6 mm, respectively. For the same compound, in assay [3], the 50% inhibitory concentration (IC50) was over 200 µM.

Regarding `O=C(NO)[C@H]1O[C@@H](c2ccc(C#CC#Cc3ccccc3)cc2)[C@@H](O)[C@H]1O`, the affinity in assay [1] corresponds to a Ki of 4.4 µM. For the same compound, the “diameter of the inhibition zone (DIZ)” value in the assay on Escherichia coli [2] is recorded as 9 mm; in the assay with Escherichia coli [4] it was under 6 mm. The compound also had an IC50 in assay [3] of 32 µM.

In assay [1], `O=C(NO)[C@H]1O[C@H](c2ccc(C#Cc3ccc(CN4CCOCC4)cc3)cc2)[C@@H](O)[C@H]1O` came in with a Ki of 4.7 µM. In addition, the “diameter of the inhibition zone (DIZ)” value in the assay on Escherichia coli [2] turned out to be 20.2 mm; with Escherichia coli [4], 9.8 mm. Besides, in assay [3], the IC50 is 34 µM.
